{"source": "ChEMBL document CHEMBL4765386", "about": "“Discovery of tertiary amide derivatives incorporating benzothiazole moiety as anti-gastric cancer agents in vitro via inhibiting tubulin polymerization and activating the Hippo signaling pathway” (Eur J Med Chem, 2020)", "key": {"SGC-7901 [1]": {"tested_on": "SGC-7901", "assay": "Antiproliferative activity against human SGC-7901 cells assessed as reduction in cell viability incubated for 48 hrs by MTT assay", "assay_type": "functional, cell-based", "settings": "SGC-7901, 48 h", "summary_of_the_method": "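MTT assay. 5,000 cells per well in RPMI-1640 with 10% FBS and penicillin/streptomycin at 37 °C, 5% CO2. Compound added 24 h after seeding and left for 48 h. MTT was then added for 4 h at 37 °C, formazan dissolved in DMSO and absorbance read at 490 nm. IC50 calculated from three independent experiments.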"}, "SGC-7901 [2]": {"tested_on": "SGC-7901", "assay": "Displacement of EBI from beta-tubulin in human SGC-7901 cells assessed as reduction in tubulin adduct formation incubated for 2 hrs followed by EBI addition and measured after 2 hrs by Western blot analysis", "assay_type": "cell-based", "settings": "dose 0.25-2.5 µM, time 4.0 hrs", "summary_of_the_method": "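EBI competition assay. […] EBI was then added at […] as printed for another 2 h. Harvested cells were immunoblotted with anti-β-tubulin antibody to detect β-tubulin and the alkylated β-tubulin adduct.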"}, "MGC-803 [3]": {"tested_on": "MGC-803", "assay": "Inhibition of tubulin polymerization in human MGC-803 cells assessed as decrease in filamentous structure at 20 to 60 nmol/L by DAPI staining based microscopic analysis", "assay_type": "cell-based", "settings": "dose 20-60 nmol/L", "summary_of_the_method": "(§1)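 Cells cultured in RPMI-1640 with 10% FBS at 37 °C, 5% CO2, treated 48 h with 20, 40 and 60 nM; stained for β-tubulin (green) and nuclei (blue) and examined by microscopy.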"}, "SGC-7901 [4]": {"tested_on": "SGC-7901", "assay": "Inhibition of tubulin polymerization in human SGC-7901 cells assessed as decrease in filamentous structure at 20 to 60 nmol/L by DAPI staining based microscopic analysis", "assay_type": "cell-based", "settings": "dose 20-60 nmol/L", "summary_of_the_method": "as §1"}, "SGC-7901 [5]": {"tested_on": "SGC-7901", "assay": "Inhibition of tubulin polymerization in human SGC-7901 cells assessed as increase in multiple nucleus formation at 20 to 60 nmol/L by DAPI staining based microscopic analysis", "assay_type": "cell-based", "settings": "dose 20-60 nmol/L", "summary_of_the_method": "as §1"}, "MGC-803 [6]": {"tested_on": "MGC-803", "assay": "Induction of cell cycle arrest in human MGC-803 cells assessed as upregulation of Histone-H3 Ser10 at 20 to 60 nM incubated for 48 hrs by Western blot analysis", "assay_type": "functional, cell-based", "settings": "dose 20-60 nM", "summary_of_the_method": "(§2)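 Cells grown in RPMI-1640 with 10% FBS, penicillin/streptomycin at 37 °C, 5% CO2. Exposure to 20, 40 or 60 nM for 48 h alongside DMSO control. Lysates denatured, resolved by SDS-PAGE, transferred to PVDF, blocked, then probed with primary and secondary antibodies.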"}, "MGC-803 [7]": {"tested_on": "MGC-803", "assay": "Induction of cell cycle arrest in human MGC-803 cells assessed as downregulation of Cyclin B1 at 20 to 60 nM incubated for 48 hrs by Western blot analysis", "assay_type": "functional, cell-based", "settings": "dose 20-60 nM", "summary_of_the_method": "as §2"}, "SGC-7901 [8]": {"tested_on": "SGC-7901", "assay": "Inhibition of colony formation in human SGC-7901 cells at 20 to 60 nM incubated for 7 days by crystal violet staining based assay", "assay_type": "functional, cell-based", "settings": "dose 20-60 nM, time 7.0 day", "summary_of_the_method": "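Cells maintained in RPMI-1640 with 10% FBS at 37 °C, 5% CO2; incubated with 20, 40 and 60 nM for 7 days before colony counting.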"}, "SGC-7901 [9]": {"tested_on": "SGC-7901", "assay": "Induction of cell cycle arrest in human SGC-7901 cells assessed as downregulation of CDK1 at 20 to 60 nM incubated for 48 hrs by Western blot analysis", "assay_type": "functional, cell-based", "settings": "dose 20-60 nM", "summary_of_the_method": "as §2"}, "MGC-803 [10]": {"tested_on": "MGC-803", "assay": "Cytotoxicity against human MGC-803 cells harboring SiYAP assessed as increase in cell viability at 20 to 60 nM incubated for 48 hrs by MTT assay", "assay_type": "cell-based", "settings": "mgc-803, 48 h, 0.06 µM, dose 20-60 nM"}, "SGC-7901 [11]": {"tested_on": "SGC-7901", "assay": "Activation of Hippo signaling pathway in human SGC-7901 cells assessed as downregulation of YAP at 20 to 60 nM incubated for 48 hrs by Western blot analysis", "assay_type": "cell-based", "settings": "filed as activator, dose 20-60 nM", "summary_of_the_method": "(§3)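 Western blot on gastric cancer cells exposed to compound or DMSO at 20, 40 and 60 nM for 48 h. Cells were lysed, then the denatured lysates were separated by SDS-PAGE and transferred to PVDF. Membranes were blocked and probed with primary and then secondary antibodies. Hippo pathway proteins were detected.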"}, "SGC-7901 [12]": {"tested_on": "SGC-7901", "assay": "Activation of Hippo signaling pathway in human SGC-7901 cells assessed as downregulation of TEAD at 20 to 60 nM incubated for 48 hrs by Western blot analysis", "assay_type": "cell-based", "settings": "filed as activator, dose 20-60 nM", "summary_of_the_method": "as §3"}, "SGC-7901 [13]": {"tested_on": "SGC-7901", "assay": "Activation of Hippo signaling pathway in human SGC-7901 cells assessed as decrease in Bcl-2 expression incubated for 48 hrs by Western blot analysis", "assay_type": "cell-based", "settings": "filed as activator, dose 20-60 nM", "summary_of_the_method": "as §3"}, "MGC-803 [14]": {"tested_on": "MGC-803", "assay": "Induction of apoptosis in human MGC-803 cells assessed as upregulation of t-Bid at 20 to 60 nM incubated for 48 hrs by Western blot analysis", "assay_type": "functional, cell-based", "settings": "dose 20-60 nM", "summary_of_the_method": "(§4)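 Western blot on MGC-803 and SGC-7901 cells given 20, 40 and 60 nM compound or DMSO for 48 h. Denatured lysates were run on SDS-PAGE and transferred to PVDF, then probed with primary and secondary antibodies to detect apoptosis-related proteins.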"}, "MGC-803 [15]": {"tested_on": "MGC-803", "assay": "Induction of apoptosis in human MGC-803 cells assessed as upregulation of Bax at 20 to 60 nM incubated for 48 hrs by Western blot analysis", "assay_type": "functional, cell-based", "settings": "dose 20-60 nM", "summary_of_the_method": "as §4"}, "MGC-803 [16]": {"tested_on": "MGC-803", "assay": "Induction of apoptosis in human MGC-803 cells assessed as downregulation of c-IAP2 at 20 to 60 nM incubated for 48 hrs by Western blot analysis", "assay_type": "functional, cell-based", "settings": "dose 20-60 nM", "summary_of_the_method": "as §4"}, "MGC-803 [17]": {"tested_on": "MGC-803", "assay": "Induction of apoptosis in human MGC-803 cells assessed as increase in caspase-9 cleavage at 20 to 60 nM incubated for 48 hrs by Western blot analysis", "assay_type": "functional, cell-based", "settings": "dose 20-60 nM", "summary_of_the_method": "as §4"}, "MGC-803 [18]": {"tested_on": "MGC-803", "assay": "Induction of apoptosis in human MGC-803 cells assessed as increase in PARP cleavage at 20 to 60 nM incubated for 48 hrs by Western blot analysis", "assay_type": "functional, cell-based", "settings": "dose 20-60 nM", "summary_of_the_method": "as §4"}, "SGC-7901 [19]": {"tested_on": "SGC-7901", "assay": "Induction of apoptosis in human SGC-7901 cells assessed as upregulation of t-Bid at 20 to 60 nM incubated for 48 hrs by Western blot analysis", "assay_type": "functional, cell-based", "settings": "dose 20-60 nM", "summary_of_the_method": "as §2"}, "SGC-7901 [20]": {"tested_on": "SGC-7901", "assay": "Induction of apoptosis in human SGC-7901 cells assessed as downregulation of XIAP at 20 to 60 nM incubated for 48 hrs by Western blot analysis", "assay_type": "functional, cell-based", "settings": "dose 20-60 nM", "summary_of_the_method": "as §4"}, "SGC-7901 [21]": {"tested_on": "SGC-7901", "assay": "Induction of apoptosis in human SGC-7901 cells assessed as downregulation of c-IAP2 at 20 to 60 nM incubated for 48 hrs by Western blot analysis", "assay_type": "functional, cell-based", "settings": "dose 20-60 nM", "summary_of_the_method": "as §2"}, "SGC-7901 [22]": {"tested_on": "SGC-7901", "assay": "Induction of apoptosis in human SGC-7901 cells assessed as increase in caspase-3 cleavage at 20 to 60 nM incubated for 48 hrs by Western blot analysis", "assay_type": "functional, cell-based", "settings": "dose 20-60 nM", "summary_of_the_method": "as §2"}, "SGC-7901 [23]": {"tested_on": "SGC-7901", "assay": "Induction of apoptosis in human SGC-7901 cells assessed as increase in caspase-9 cleavage at 20 to 60 nM incubated for 48 hrs by Western blot analysis", "assay_type": "functional, cell-based", "settings": "dose 20-60 nM", "summary_of_the_method": "as §2"}, "SGC-7901 [24]": {"tested_on": "SGC-7901", "assay": "Induction of apoptosis in human SGC-7901 cells assessed as increase in PARP cleavage at 20 to 60 nM incubated for 48 hrs by Western blot analysis", "assay_type": "functional, cell-based", "settings": "dose 20-60 nM", "summary_of_the_method": "as §2"}, "SGC-7901 [25]": {"tested_on": "SGC-7901", "assay": "Induction of apoptosis in human SGC-7901 cells assessed as early apoptotic cells at 20 nM incubated for 48 hrs by annexin V-FITC and PI staining based flow cytometry analysis (reference value: 1.4 %)", "assay_type": "functional"}, "SGC-7901 [26]": {"tested_on": "SGC-7901", "assay": "Induction of apoptosis in human SGC-7901 cells assessed as early apoptotic cells at 40 nM incubated for 48 hrs by annexin V-FITC and PI staining based flow cytometry analysis (reference value: 1.4 %)", "assay_type": "functional"}, "MGC-803 [27]": {"tested_on": "MGC-803", "assay": "Induction of apoptosis in human MGC-803 cells assessed as fragmentation of cells at 20 to 60 nM", "assay_type": "functional, cell-based", "settings": "dose 20-60 nM"}}, "note": "The source made the active and inactive calls. No cut-off for these calls is given here."}
{"smiles": "COc1ccc(CN(C(=O)CSc2nc3ccccc3s2)c2cc(OC)c(OC)c(OC)c2)cc1O", "values": [{"measurement": "IC50", "setting": "SGC-7901 [1]", "value": 0.049, "unit": "µM"}, {"measurement": "inhibition", "setting": "SGC-7901 [2]", "value": "Dose-dependent effect"}, {"measurement": "Activity", "setting": "MGC-803 [3]", "value": "Active"}, {"measurement": "Activity", "setting": "SGC-7901 [4]", "value": "Active"}, {"measurement": "Activity", "setting": "SGC-7901 [5]", "value": "Active"}, {"measurement": "Activity", "setting": "MGC-803 [6]", "value": "Active"}, {"measurement": "Activity", "setting": "MGC-803 [7]", "value": "Active"}, {"measurement": "Activity", "setting": "SGC-7901 [8]", "value": "Active"}, {"measurement": "Activity", "setting": "SGC-7901 [9]", "value": "Active"}, {"measurement": "Activity", "setting": "MGC-803 [10]", "value": "Non-Toxic"}, {"measurement": "Activity", "setting": "SGC-7901 [11]", "value": "Active"}, {"measurement": "Activity", "setting": "SGC-7901 [12]", "value": "Active"}, {"measurement": "Activity", "setting": "SGC-7901 [13]", "value": "Dose-dependent effect"}, {"measurement": "Activity", "setting": "MGC-803 [14]", "value": "Active"}, {"measurement": "Activity", "setting": "MGC-803 [15]", "value": "Active"}, {"measurement": "Activity", "setting": "MGC-803 [16]", "value": "Active"}, {"measurement": "Activity", "setting": "MGC-803 [17]", "value": "Active"}, {"measurement": "Activity", "setting": "MGC-803 [18]", "value": "Active"}, {"measurement": "Activity", "setting": "SGC-7901 [19]", "value": "Active"}, {"measurement": "Activity", "setting": "SGC-7901 [20]", "value": "Active"}, {"measurement": "Activity", "setting": "SGC-7901 [21]", "value": "Active"}, {"measurement": "Activity", "setting": "SGC-7901 [22]", "value": "Active"}, {"measurement": "Activity", "setting": "SGC-7901 [23]", "value": "Active"}, {"measurement": "Activity", "setting": "SGC-7901 [24]", "value": "Active"}, {"measurement": "Activity", "setting": "SGC-7901 [25]", "value": 4.2, "unit": "%"}, {"measurement": "Activity", "setting": "SGC-7901 [26]", "value": 9.5, "unit": "%"}, {"measurement": "Activity", "setting": "MGC-803 [27]", "value": "Active"}]}
